Experiments:
[1] = biological target: T1, BRD4(1) (Homo sapiens, UniProt O60885); assay: Thermal shift assay; format: binding
[2] = biological target: T1, BRD4(1); assay: Alphascreen assay against BRD4; format: biochemical
[3] = system: c-Myc; assay: qRT-PCR of c-Myc mRNA in MV4-11; format: cell-based, human; conditions: MV4-11, 48 h, 1 μM, 5 μM and 10 μM vs control
Procedure, shortened: (§1)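 Log-phase cells seeded at 5000 per well, grown 12 h, then given a range of test compound concentrations for 48 h, in triplicate wells. RNA extracted with TRIzol; reverse transcription with iScript (25 °C 5 min, 42 °C 30 min, 85 °C 5 min). EvaGreen qPCR used gene-specific primers. Expression by 2−ΔΔCt, normalised to GAPDH; one-way ANOVA with Tukey's test.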

[4] = system: CDK6; assay: qRT-PCR of CDK6 mRNA in MV4-11; format: cell-based, human; conditions: MV4-11, 48 h, 1 μM, 5 μM and 10 μM vs control
Procedure, shortened: as §1

[5] = system: c-Myc; assay: Western blotting of c-Myc in MV4-11; format: cell-based, human; conditions: MV4-11, 48 h, Western blot
Procedure, shortened: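 MV4-11 cells treated 48 h with several compound concentrations, then lysed 30 min on ice in RIPA with PMSF and cleared at 12,000 r/min, 4 °C. Protein quantified by BCA, run on 8% SDS-PAGE, blotted to PVDF and blocked in 5% milk/TBST. Probed with anti-c-Myc (1:1000, 4 °C overnight) and HRP anti-rabbit (1:50000, 1 h), then ECL. Densitometry relative to GAPDH; ANOVA/Tukey.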

[6] = system: MV4-11 cells; assay: Cell cycle analysis by flow cytometry; format: cell-based, human; conditions: MV4-11, 48 h
Procedure, shortened: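 Cells seeded at 5 × 10^3 per well, grown 12 h, then exposed to graded test compound concentrations or DMSO for 48 h at 37 °C. Fixed overnight in 70% ethanol at 4 °C. RNase A (about 50 μg/mL final) at 37 °C for 30 min, then PI (about 65 μg/mL final) on ice in the dark for 30 min. Flow cytometry within 1 h; one-way ANOVA with Tukey's test.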

[7] = system: MV4-11 cells; assay: Apoptosis analysis by flow cytometry; format: cell-based, human; conditions: MV4-11, 1 μM, 5 μM and 10 μM vs control
Procedure, shortened: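 Harvested cells washed in cold PBS and resuspended at 10^6/mL in 1× Annexin binding buffer. Stained with Alexa Fluor 488 Annexin V plus propidium iodide (100 μg/mL working solution) for 15 min at room temperature in the dark, then analysed by flow cytometry. Groups compared by one-way ANOVA with Tukey's test.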

Structure (SMILES): CCc1noc2cc(OC)c(NS(=O)(=O)c3ccccc3)cc12 [Compound 11d, N-(3-Ethyl-6-methoxybenzo[d]isoxazol-5-yl)benzenesulfonamide]
- binding activity to BRD4 (TSA), in words [1]: moderate activity

Structure (SMILES): CCc1noc2cc(OC)c(NS(=O)(=O)c3ccccc3OC)cc12 [Compound 11h, N-(3-Ethyl-6-methoxybenzo[d]isoxazol-5-yl)-2-methoxybenzenesulfonamide]
- IC50 [2]: 94 nM

Structure (SMILES): CCc1noc2cc(OC)c(NS(=O)(=O)c3cccs3)cc12 [Compound 11y, N-(3-Ethyl-6-methoxybenzo[d]isoxazol-5-yl)thiophene-2-sulfonamide]
- binding activity to BRD4 (TSA), in words [1]: good binding activities

Structure (SMILES): CCc1noc2cc(OC)c(NS(=O)(=O)c3cccnc3)cc12 [Compound 11z, N-(3-Ethyl-6-methoxybenzo[d]isoxazol-5-yl)pyridine-3-sulfonamide]
- binding activity to BRD4 (TSA), in words [1]: good binding activities

Structure (SMILES): CCc1noc2cc(OC)c(NS(=O)(=O)CC)cc12 [Compound 11a, N-(3-Ethyl-6-methoxybenzo[d]isoxazol-5-yl)ethanesulfonamide]
- binding activity to BRD4 (TSA), in words [1]: moderate binding activity

Structure (SMILES): CCc1noc2cc(OC)c(NS(=O)(=O)c3ccc(OC)cc3)cc12 [Compound 11r, N-(3-Ethyl-6-methoxybenzo[d]isoxazol-5-yl)-4-methoxybenzenesulfonamide]
- mRNA expression of c-Myc [3]: decreased significantly
- mRNA expression of CDK6 [4]: decreased significantly
- c-Myc expression at the protein level [5]: remarkable dose-dependent decrease
- cell cycle arrest, in words [6]: induce cell cycle arrest in G0/G1 phase in a dose-dependent manner
- apoptosis rate, in words [7]: significantly increased
